Sampled rows, rich in hits. Any-hit rate of the full collection: about 3.5%.
RGS4 pot: RGS4 potentiation or activation. 0.92% of 310,000 active. AID 463111. HEK293 M3R/inducible RGS4, carbachol calcium flux Fluo4; active compounds read low. B-score at 10 µM;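 active = B-score of the integrated calcium signal more than 4 SD below the library mean, with starting fluorescence not abnormally high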;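 note: negative B-score means reduced calcium response which marks RGS4 activation or potentiation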
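Detection: kinetic calcium fluorescence imaging with Fluo4-AM dye, 2 µM / Material: HEK293 cells with stable M3R and inducible RGS4 / Schedule: recording 10 s baseline at 1 Hz, 100 s post-agonist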
MrgX1 antagonist: human MrgX1 receptor antagonism, primary screen | Q96LB2 | MRGX1-HEK293 calcium flux, Fluo-4, BAM8-22 antagonism; active compounds read low | B-score at 10 µM | 1.3% of 310,000 active;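 active = calcium-response B-score plate-corrected more than 3 library SD below zero, starting fluorescence within 5 deviations, no agonist response on first addition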;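 note: peak minus trough fluorescence over baseline after final BAM8-22 challenge near maximal dose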
Target sequence (Q96LB2 whole entry, looked up): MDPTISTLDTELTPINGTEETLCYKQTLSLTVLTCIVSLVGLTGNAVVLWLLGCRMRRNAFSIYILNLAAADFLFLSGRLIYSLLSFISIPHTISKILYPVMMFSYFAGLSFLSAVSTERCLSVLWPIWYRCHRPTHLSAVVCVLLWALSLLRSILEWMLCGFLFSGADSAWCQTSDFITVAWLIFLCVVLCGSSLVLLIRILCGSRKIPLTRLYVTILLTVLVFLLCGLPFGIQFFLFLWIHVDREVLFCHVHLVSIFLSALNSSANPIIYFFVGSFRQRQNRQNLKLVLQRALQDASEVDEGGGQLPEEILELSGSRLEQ
RGS4 inh: human RGS4 inhibition. P49798. HEK293 M3R/RGS4 inducible, Fluo-4 calcium flux; active compounds read high; triggered by carbachol at its EC20. B-score at 10 µM. 0.45% of 310,000 active;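 active = B-score, a plate-corrected calcium signal, over three deviations above library mean, with baseline fluorescence within five deviations of library mean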;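 note: RGS4 expression induced by doxycycline in cells with stable M3 receptor; B-score is computed from the integrated fluorescence ratio over baseline after carbachol; higher B-score means a larger calcium signal and so more RGS4 inhibition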
Target sequence (P49798 whole entry, looked up): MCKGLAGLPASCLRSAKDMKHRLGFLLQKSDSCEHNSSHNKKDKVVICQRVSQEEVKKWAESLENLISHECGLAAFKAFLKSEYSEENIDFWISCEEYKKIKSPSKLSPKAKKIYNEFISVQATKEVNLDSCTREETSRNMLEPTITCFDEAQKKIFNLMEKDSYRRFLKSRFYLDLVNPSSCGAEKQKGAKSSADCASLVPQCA
MrgX1 agonist: human MrgX1 receptor agonism, primary screen | Q96LB2 | MrgX1-HEK293 cells, Fluo-4 calcium fluorescence, agonist mode; active compounds read high | B-score at 10 µM | 0.44% of 310,000 active | AID 588627;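 active = calcium response B-score plate-corrected fluorescence ratio at least 3 library SD, with starting fluorescence B-score inside 5 SD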
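Test system: Stable human MrgX1 HEK293 cell line | Schedule: Overnight plating before 1 h dye loading | Read-out basis: Baseline-normalised fluorescence change ratio, B-scored | Detection: Kinetic calcium dye fluorescence, Fluo-4 NW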
MrgX1 allo act: human MrgX1 positive allosteric modulation, primary screen. Q96LB2. MrgX1-HEK293, Fluo-4 calcium flux, FDSS; active compounds read high. B-score at 10 µM. 0.63% of 310,000 active. AID 588675;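 active = plate-corrected calcium response at least 3 library SD above typical, normal starting fluorescence, not activating the receptor alone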;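 note: compound read alongside a low EC10 to EC30 dose of BAM8-22 agonist; peak minus trough fluorescence over baseline measured at the second addition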
MrgX1 ant reconf: confirmation of human MrgX1 receptor antagonists | AID 602420 | remaining BAM8-22 calcium response % of control (active compounds read low), % at 10 µM | MrgX1-HEK293, BAM8-22 calcium flux, Fluo-4; active compounds read low | shares compounds with MrgX1 antagonist | 19% of 2,300 active;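 active = remaining agonist calcium response no higher than 100% minus 3 SD of agonist-only control wells, with starting fluorescence near control levels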;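 note: agonist BAM8-22 given at a near maximal EC90 to ECmax level; peak minus minimum fluorescence divided by baseline after agonist addition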
HEK293 Ca flux: activity in parental HEK293 cells lacking MrgX1; Fluo-4 calcium fluorescence, FDSS; fluorescence ratio F(max-min)/F0 at 10 µM; shares compounds with MrgX1 antagonist; 2% of 4,000 active; AID 624111;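 active = duplicate-averaged calcium fluorescence ratio at least three times the standard deviation of buffer wells, a nonspecific response in parental cells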
HEK293 Ca counter: activity in parental HEK293 cells without MrgX1; shares compounds with MrgX1 antagonist; fluorescence ratio F(max-min)/F0 at 10 µM; 0.4% of 4,000 active; parental HEK293 calcium flux, Fluo-4 fluorescence ratio; active compounds read high;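 active = calcium fluorescence ratio, averaged over duplicates, at least 3 SD of the buffer-well ratio, meaning a nonspecific response in receptor-free cells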;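 note: untransfected parental HEK293 lacking MrgX1 used as counterscreen for MrgX1 allosteric activators; fluorescence change taken during the second addition on a kinetic imager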
HEK293 Ca cntr2: MrgX1 activator counter-screen hit in parental HEK293 cells | shares compounds with MrgX1 antagonist | Fluo-4 calcium fluorescence (FDSS); active compounds read high | fluorescence ratio F(max-min)/F0 at 10 µM | 8.7% of 4,000 active | AID 624115;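 active = calcium fluorescence ratio at least three times the spread of buffer wells, meaning a non-specific response in parental cells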
Active calls of the source: *; i = inactive; . = not tested or not shown.

SMILES | RGS4 pot | MrgX1 antagonist | RGS4 inh | MrgX1 agonist | MrgX1 allo act | MrgX1 ant reconf | HEK293 Ca flux | HEK293 Ca counter | HEK293 Ca cntr2
Cc1ccc(S(=O)(=O)NCC(c2ccco2)N2CCc3ccccc32)cc1 (stereo not drawn) | i | -5.6* | i | i | i | i | i | i | i
O=C(NC1=NCCS1)c1cccc(S(=O)(=O)N2CCc3ccccc32)c1 | i | -4.9* | i | i | i | i | i | i | i
CCN1C(=O)c2cccc3c(S(=O)(=O)Nc4ccccc4)ccc1c23 | i | -6.9* | i | i | i | i | i | i | i
COc1ccc(S(=O)(=O)n2nc(OC(=O)C3CCCCC3)cc2N)cc1 | i | i | i | i | i | . | . | . | .
CCCn1c(SCc2ccccn2)nc2c1c(=O)n(C)c(=O)n2C | i | -7.8* | i | i | i | i | i | i | i
Cc1c(N=Cc2ccc(O)c(Br)c2)cccc1[N+](=O)[O-] | i | i | i | i | i | . | . | . | .
CC(C)(CNC(=O)c1cc2ccccc2o1)N1CCOCC1 | i | -4.5* | i | i | i | i | i | i | i
CCCC(O)(CCN1CCOCC1)c1ccc(Cl)cc1 (stereo not drawn) | i | i | i | i | i | . | . | . | .
COc1cc2ccccc2cc1C(=O)NC(=S)Nc1cccc(C(=O)O)c1 | i | i | i | i | i | . | . | . | .
CC1CCC2(CC1)NC(=O)c1ccccc1O2 (stereo not drawn) | i | i | i | i | i | . | . | . | .
Cn1c(=O)oc2cc(S(=O)(=O)N3CCCC(C(=O)NCCN4CCOCC4)C3)ccc21 (stereo not drawn) | . | -4.6* | . | i | i | i | i | i | i
COc1ccc(Cl)cc1S(=O)(=O)NCc1cccnc1 | i | -5.7* | i | i | i | i | i | i | i
COc1ccc(Nc2nc(-c3ccc4c(c3)NC(=O)CO4)cs2)cc1 | i | i | i | i | i | . | . | . | .
Cc1nn(-c2ccccc2)c2c1cc1c(=O)n(C)c(=O)nc-1n2-c1ccccc1F | i | i | i | i | i | . | . | . | .
CN(C)S(=O)(=O)c1cccc(NC(=O)c2ccc(COc3ccccc3)cc2)c1 | -7.2* | -4.8* | i | i | i | 57%* | i | i | i
COc1ccc(NC(=O)CSc2ccccn2)cc1OC | i | -4.8* | i | i | i | i | i | i | i
Cc1ccccc1NC(=O)C1c2ccccc2Oc2ccccc21 | i | i | i | i | i | . | . | . | .
O=C(Cc1ccc(F)cc1)Nc1nnc(SCC(=O)N2CCCCC2)s1 | i | i | i | i | i | . | . | . | .
COc1ccc(NC(=S)N2CCCC(c3nc4ccc(C)cc4[nH]3)C2)cc1 (stereo not drawn) | i | -9.5* | i | i | i | i | i | i | i
COc1ccc(S(=O)(=O)NCCCCC(=O)O)cc1C(=O)O | i | i | i | i | i | . | . | . | .
CC(C)(C)c1ccc(-c2nc(C=O)c3ccccn23)cc1 | i | i | i | i | i | . | . | . | .
Cc1cccnc1NC(=S)NC(=O)c1cncc(Br)c1 | i | -4.6* | i | i | i | i | i | i | i
O=C(Nc1ccc(Cl)cc1)N(Cc1cccnc1)Cc1ccco1 | i | -5.7* | i | i | i | i | i | i | i
COc1ccccc1NC(=O)NCCN1C(=O)C2C3C=CC(C3)C2C1=O (stereo not drawn) | i | -7.6* | i | i | i | i | i | i | i
CCSc1cc(N2CCCC2)nc(-c2ccccc2)n1 | i | i | i | i | i | . | . | . | .
SMILES | RGS4 pot | MrgX1 antagonist | RGS4 inh | MrgX1 agonist | MrgX1 allo act | MrgX1 ant reconf | HEK293 Ca flux | HEK293 Ca counter | HEK293 Ca cntr2
CCCOC(=O)C1=C(C)NC2=C(C(=O)C(C(=O)OC)C(C)C2)C1c1ccc(N(CC)CC)cc1 (stereo not drawn) | i | -7.8* | i | i | i | i | i | i | i
Brc1ccc2nc(-c3c[nH]c4ccccc34)cn2c1 | i | -5.4* | i | i | i | i | i | i | i
CCCn1c(=O)c(C(=O)Nc2ccccc2)c(O)c2ccccc21 | i | i | i | i | i | . | . | . | .
Cc1ccc(-n2ncc(C(=O)Nc3cc(Cl)cc(Cl)c3)c2C2CCNCC2)cc1C | i | . | i | . | . | . | . | . | .
COc1cccc(NC(=O)CNC(=O)c2ccc(C)cc2)c1 | i | -9.1* | i | i | i | i | i | i | i
COc1ccc(N2CCN(C(=O)c3ccccc3N(C)S(=O)(=O)c3ccccc3)CC2)cc1 | i | i | i | i | i | . | . | . | .
Cc1cn2nc(N)c3ccccc3c2n1 | . | i | . | i | i | . | . | . | .
CCn1c(SCC(=O)OC)nc2sc3c(c2c1=O)CC(C)(C)OC3 | i | i | i | i | i | . | . | . | .
Cc1cccc(NC(=O)c2cc(NC(=O)c3ccco3)ccc2Cl)n1 | . | -4.7* | . | i | i | 85%* | i | i | i
CCOC(=O)c1c(C)[nH]c2cc(Br)c(O)cc12 | i | -7.4* | i | i | i | 73%* | i | i | i
COc1ccccc1-n1cnnc1SCC(=O)c1cc(C)n(Cc2cccs2)c1C | i | i | i | i | i | . | . | . | .
COc1ccc(NC(=O)c2ccc(Cl)c(S(=O)(=O)N3CCc4ccccc4C3)c2)cn1 | i | -5.5* | i | i | i | 38%* | i | i | i
CC(=O)NS(=O)(=O)c1ccc(NC(=S)NC(=O)Cc2ccccc2)cc1 | i | -6.1* | i | i | i | i | i | i | i
CCOC(=O)c1c(CC(C)C)csc1NC(C)=O | i | i | i | i | i | . | . | . | .
COc1cccc(C(=O)C2CCCN(C/C=C/c3ccccc3OC)C2)c1 (stereo not drawn) | i | i | i | i | i | . | . | . | .
CCOC(=O)N1CCN(C(=O)CN(Cc2ccc(Cl)cc2)S(C)(=O)=O)CC1 | i | -6.2* | i | i | i | i | i | i | i

From PubChem BioAssay
